≈ marks a conversion by molar mass, not a printed value.
Columns and labels:
Assay type in all cases: functional
[1] = tested on: Escherichia coli; experiment: Antimicrobial activity against Escherichia coli ATCC 25922 after 16 to 18 hrs by […]
[2] = tested on: Mycolicibacterium fortuitum; experiment: Antimicrobial activity against Mycobacterium fortuitum ATCC 19542 after 7 days by resazurin assay; conditions: ATCC 19542, 168 h
[3] = tested on: Aspergillus flavus; experiment: Antimicrobial activity against Aspergillus flavus after 3 to 4 days by serial plate dilution method
In short: (§1)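 Fungal MIC by serial plate dilution. Sabouraud agar (peptone, D-glucose, agar; pH 5.7) plates seeded with saline spore suspension, dried 1 h at 37 °C. Wells punched and filled with compound in DMSO; DMSO-only control. Triplicate plates held 3–4 days at 37 °C; inhibition zone diameter measured. Amphotericin B positive control. Tested range […] per mL.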

[4] = tested on: Staphylococcus aureus; experiment: Antimicrobial activity against Staphylococcus aureus ATCC 25923 after 16 to 18 hrs by […]
[5] = tested on: Mycobacterium tuberculosis; experiment: Antimicrobial activity against Mycobacterium tuberculosis H37Rv ATCC 27294 after 7 days by resazurin assay; conditions: H37Rv ATCC 27294, 168 h
In short: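 Resazurin microtitre assay. Cultures were grown in Middlebrook 7H9 with 10% OADC and added to fresh medium in 96-well plates. Test compounds came from 2 mg/mL DMF stocks, with DMF-only controls. Plates were incubated 7 days at 37 °C, then resazurin was added and read after 1 h at 37 °C. MIC was the lowest concentration preventing the blue-to-pink change.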

[6] = tested on: Klebsiella pneumoniae; experiment: Antimicrobial activity against Klebsiella pneumoniae ATCC 13883 after 16 to 18 hrs by serial plate dilution method
In short: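 Bacterial MIC by serial dilution in Mueller-Hinton broth adjusted to pH 5.0 with phosphate buffer. Tubes inoculated with standardized bacterial suspension, incubated 16–18 h at 37 °C. MIC read as lowest concentration with no visible growth. Range […] per mL. DMSO as negative control, ciprofloxacin as positive control.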

[7] = tested on: Candida albicans; experiment: Antimicrobial activity against Candida albicans after 3 to 4 days by serial plate dilution method; in short: as §1
[8] = tested on: Mycobacterium tuberculosis; experiment: Antimicrobial activity against Mycobacterium tuberculosis H37Rv ATCC 27294 at 1 to 100 ug/ml after 7 days by resazurin assay
In short: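 Preliminary screen at three concentrations (1, 10 and 100) by resazurin microtitre assay. Cultures were grown in Middlebrook 7H9 with 10% OADC, and compounds came from 2 mg/mL DMF stocks with DMF controls. Plates were incubated 7 days at 37 °C, and resazurin colour was read after 1 h. Inhibition was scored as no blue-to-pink change.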

[9] = tested on: Rhizopus; experiment: Antimicrobial activity against Rhizopus sp. after 3 to 4 days by serial plate dilution method; in short: as §1
[10] = tested on: Mycolicibacterium smegmatis; experiment: Antimicrobial activity against Mycobacterium smegmatis (MC2) ATCC 19420 after 7 days by resazurin assay; conditions: (MC2) ATCC 19420, 168 h

Work on COc1cc(NS(=O)(=O)C2(c3ccc(Cl)cc3)CC2)ccc1-n1cnc(Cl)c1 yielded an MIC [1] of 64 µg/mL (≈ 146 µM), an MIC [2] of 10 µg/mL (≈ 22.8 µM) and an MIC [3] of 64 µg/mL (≈ 146 µM). It also gave an MIC [4] of 128 µg/mL (≈ 292 µM), an MIC [5] of 1.25 µg/mL (≈ 2.85 µM) and an MIC [6] of 128 µg/mL (≈ 292 µM). For the same compound, the MIC [7] was 128 µg/mL (≈ 292 µM), the “inhibition (INH)” value [8] was 90% and the MIC [9] was 128 µg/mL (≈ 292 µM).
COc1cc(NS(=O)(=O)c2ccccc2)ccc1-n1cnc(Cl)c1 gave an MIC [1] of 64 µg/mL (≈ 176 µM), an MIC [3] of 128 µg/mL (≈ 352 µM) and an MIC [4] of 8 µg/mL (≈ 22 µM). For the same compound, the MIC [5] was 5 µg/mL (≈ 13.7 µM), the MIC [10] was 10 µg/mL (≈ 27.5 µM) and the MIC [6] was 128 µg/mL (≈ 352 µM). The MIC [7] was 128 µg/mL (≈ 352 µM), the “inhibition (INH)” value [8] was under 90% and the MIC [9] was 64 µg/mL (≈ 176 µM).
For COc1ccc(S(=O)(=O)Nc2ccc(-n3cnc(Cl)c3)c(OC)c2)cc1OC, the MIC [1] was 128 µg/mL (≈ 302 µM), the MIC [2] was 1.25 µg/mL (≈ 2.95 µM) and the MIC [3] was 256 µg/mL (≈ 604 µM). The MIC [4] was 256 µg/mL (≈ 604 µM), the MIC [5] was 1.25 µg/mL (≈ 2.95 µM) and the MIC [10] was 1.25 µg/mL (≈ 2.95 µM). For the same compound, the MIC [6] was 256 µg/mL (≈ 604 µM), the MIC [7] was 128 µg/mL (≈ 302 µM) and the “inhibition (INH)” value [8] was 90%. It also gave an MIC [9] of 128 µg/mL (≈ 302 µM).
COc1cc(NS(=O)(=O)c2ccc([N+](=O)[O-])cc2)ccc1-n1cnc(Cl)c1 was tested, and the MIC [1] was 128 µg/mL (≈ 313 µM), the MIC [2] was 1.25 µg/mL (≈ 3.06 µM) and the MIC [3] was 128 µg/mL (≈ 313 µM). It also gave an MIC [4] of 128 µg/mL (≈ 313 µM), an MIC [5] of 0.625 µg/mL (≈ 1.53 µM) and an MIC [10] of 10 µg/mL (≈ 24.5 µM). For the same compound, the MIC [6] was 64 µg/mL (≈ 157 µM), the MIC [7] was 256 µg/mL (≈ 626 µM) and the “inhibition (INH)” value [8] was 90%. It also gave an MIC [9] of 64 µg/mL (≈ 157 µM).
For COc1cc(NS(=O)(=O)c2cccc(C(C)C#N)c2)ccc1-n1cnc(Cl)c1 (configuration not stated), the MIC [1] was 128 µg/mL (≈ 307 µM), the MIC [3] was 128 µg/mL (≈ 307 µM) and the MIC [4] was 64 µg/mL (≈ 154 µM). The MIC [5] was 2.5 µg/mL (≈ 6 µM), the MIC [10] was 2.5 µg/mL (≈ 6 µM) and the MIC [6] was 64 µg/mL (≈ 154 µM). For the same compound, the MIC [7] was 64 µg/mL (≈ 154 µM), the “inhibition (INH)” value [8] was under 90% and the MIC [9] was 256 µg/mL (≈ 614 µM).
In the case of COc1cc(NC(=O)c2ccccc2)ccc1-n1cnc(Cl)c1, the MIC [1] is reported as 256 µg/mL (≈ 781 µM), the MIC [3] is reported as 256 µg/mL (≈ 781 µM) and the MIC [4] is reported as 128 µg/mL (≈ 391 µM). It also gave an MIC [5] of 5 µg/mL (≈ 15.3 µM), an MIC [10] of 10 µg/mL (≈ 30.5 µM) and an MIC [6] of 128 µg/mL (≈ 391 µM). The MIC [7] was 256 µg/mL (≈ 781 µM), the “inhibition (INH)” value [8] was under 90% and the MIC [9] was 128 µg/mL (≈ 391 µM).
COc1ccc(C(=O)Nc2ccc(-n3cnc(Cl)c3)c(OC)c2)cc1OC showed an MIC [1] of 256 µg/mL (≈ 660 µM), an MIC [3] of 128 µg/mL (≈ 330 µM) and an MIC [4] of over 256 µg/mL. The MIC [6] was 256 µg/mL (≈ 660 µM), the MIC [7] was over 256 µg/mL and the “inhibition (INH)” value [8] was 0%. The MIC [9] was 256 µg/mL (≈ 660 µM).
COc1cc(NC(=O)c2ccc([N+](=O)[O-])cc2)ccc1-n1cnc(Cl)c1 was tested, and the MIC [1] was over 256 µg/mL, the MIC [2] was 1.25 µg/mL (≈ 3.35 µM) and the MIC [3] was over 256 µg/mL. The MIC [4] was 256 µg/mL (≈ 687 µM), the MIC [5] was 1.25 µg/mL (≈ 3.35 µM) and the MIC [10] was 2.5 µg/mL (≈ 6.71 µM). For the same compound, the MIC [6] was over 256 µg/mL, the MIC [7] was over 256 µg/mL and the “inhibition (INH)” value [8] was under 90%. The MIC [9] was 256 µg/mL (≈ 687 µM).
COc1cc(NC(=O)c2cccc(C(C)C#N)c2)ccc1-n1cnc(Cl)c1 (configuration not stated) was tested, and the MIC [1] was over 256 µg/mL, the MIC [2] was 10 µg/mL (≈ 26.3 µM) and the MIC [3] was 256 µg/mL (≈ 672 µM). It also gave an MIC [4] of 256 µg/mL (≈ 672 µM), an MIC [5] of 2.5 µg/mL (≈ 6.56 µM) and an MIC [6] of 128 µg/mL (≈ 336 µM). The MIC [7] was 128 µg/mL (≈ 336 µM), the “inhibition (INH)” value [8] was 90% and the MIC [9] was 128 µg/mL (≈ 336 µM).
COc1cc(NS(=O)(=O)c2ccc(Cl)cc2Cl)ccc1-n1cnc(Cl)c1 showed an MIC [1] of 4 µg/mL (≈ 9.24 µM), an MIC [3] of 64 µg/mL (≈ 148 µM) and an MIC [4] of 8 µg/mL (≈ 18.5 µM). It also gave an MIC [5] of 5 µg/mL (≈ 11.6 µM), an MIC [6] of 64 µg/mL (≈ 148 µM) and an MIC [7] of 128 µg/mL (≈ 296 µM). The “inhibition (INH)” value [8] was under 90% and the MIC [9] was 128 µg/mL (≈ 296 µM).
For COc1cc(NS(=O)(=O)c2ccco2)ccc1-n1cnc(Cl)c1, the MIC [1] was 64 µg/mL (≈ 181 µM), the MIC [3] was 64 µg/mL (≈ 181 µM) and the MIC [4] was 128 µg/mL (≈ 362 µM). For the same compound, the MIC [5] was 5 µg/mL (≈ 14.1 µM), the MIC [10] was 10 µg/mL (≈ 28.3 µM) and the MIC [6] was over 256 µg/mL. The MIC [7] was 128 µg/mL (≈ 362 µM), the “inhibition (INH)” value [8] was under 90% and the MIC [9] was 256 µg/mL (≈ 724 µM).
Work on COc1cc(NS(=O)(=O)c2cccc([N+](=O)[O-])c2Cl)ccc1-n1cnc(Cl)c1 yielded an MIC [1] of 128 µg/mL (≈ 289 µM), an MIC [3] of 128 µg/mL (≈ 289 µM) and an MIC [4] of 8 µg/mL (≈ 18 µM). For the same compound, the MIC [5] was 2.5 µg/mL (≈ 5.64 µM), the MIC [10] was 2.5 µg/mL (≈ 5.64 µM) and the MIC [6] was 32 µg/mL (≈ 72.2 µM). For the same compound, the MIC [7] was 64 µg/mL (≈ 144 µM), the “inhibition (INH)” value [8] was under 90% and the MIC [9] was 256 µg/mL (≈ 578 µM).
COc1cc(F)c(S(=O)(=O)Nc2ccc(-n3cnc(Cl)c3)c(OC)c2)c(C(F)(F)F)c1 was tested, and the MIC [1] was 128 µg/mL (≈ 267 µM), the MIC [3] was 128 µg/mL (≈ 267 µM) and the MIC [4] was 64 µg/mL (≈ 133 µM). For the same compound, the MIC [5] was 5 µg/mL (≈ 10.4 µM), the MIC [10] was 10 µg/mL (≈ 20.8 µM) and the MIC [6] was 32 µg/mL (≈ 66.7 µM). For the same compound, the MIC [7] was 128 µg/mL (≈ 267 µM), the “inhibition (INH)” value [8] was under 90% and the MIC [9] was 256 µg/mL (≈ 534 µM).
COc1cc(NS(=O)(=O)c2cccs2)ccc1-n1cnc(Cl)c1 showed an MIC [1] of 64 µg/mL (≈ 173 µM), an MIC [2] of 1.25 µg/mL (≈ 3.38 µM) and an MIC [3] of 256 µg/mL (≈ 692 µM). For the same compound, the MIC [4] was 128 µg/mL (≈ 346 µM), the MIC [5] was 1.25 µg/mL (≈ 3.38 µM) and the MIC [10] was 1.25 µg/mL (≈ 3.38 µM). For the same compound, the MIC [6] was 256 µg/mL (≈ 692 µM), the MIC [7] was 64 µg/mL (≈ 173 µM) and the “inhibition (INH)” value [8] was 90%. The MIC [9] was 128 µg/mL (≈ 346 µM).

Source: ChEMBL document CHEMBL3097988, “Synthesis and characterization of new N-(4-(4-chloro-1H-imidazol-1-yl)-3-methoxyphenyl)amide/sulfonamide derivatives as possible antimicrobial and antitubercular agents” (2014)
